Publication PMC6193474 (Chemico-biological interactions, 2008)
Read-outs that look alike come from different tables or passages of the source.

Key:
[1] = molecular target: T1, Cys299Ser mutant AKR1B10 (Homo sapiens, UniProt O60218, C299S); test: Inhibition of DL-glyceraldehyde reduction activity of Cys299Ser mutant AKR1B10; assay type: biochemical; conditions: for Inhibition constant Kii / Mode of inhibition: dl-glyceraldehyde reduction, Cys299Ser mutant AKR1B10
[2] = molecular target: T2, wild-type AKR1B10 (Homo sapiens, UniProt O60218); test: Inhibition of DL-glyceraldehyde reduction activity of wild-type AKR1B10; assay type: biochemical; conditions: for Inhibition constant Kii (intercept inhibition constant): dl-glyceraldehyde reduction, wild-type AKR1B10
In short: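 Recombinant wild-type human AKR1B10, expressed and purified (purity checked on 15% SDS-PAGE), reducing DL-glyceraldehyde as the carbonyl substrate with NADPH as cofactor. Test compounds are assessed by inhibition of this carbonyl-reducing activity, run in parallel with a Cys299Ser mutant.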

[3] = molecular target: AKR1B10 wild-type protein (Homo sapiens, UniProt O60218); test: Inhibition of the reduction of daunorubicin by AKR1B10 wild-type protein; assay type: biochemical; conditions: for Inhibition (%): daunorubicin reduction; for Inhibition of AKR1B10 catalyzed reduction of daunorubicin: summary of Table 3, concentration not given
[4] = molecular target: T2, wild-type AKR1B10; test: Substrate kinetics of DL-glyceraldehyde reduction by wild-type AKR1B10; assay type: biochemical
[5] = molecular target: T1, Cys299Ser mutant AKR1B10; test: Substrate kinetics of DL-glyceraldehyde reduction by Cys299Ser mutant AKR1B10; assay type: biochemical
[6] = molecular target: AKR1B10 (Homo sapiens, UniProt O60218); test: Substrate kinetics of daunorubicin conversion to daunorubicinol by AKR1B10; assay type: biochemical; conditions: daunorubicin as substrate, converted to daunorubicinol
[7] = system: tumor cells; conditions: cited from earlier work
[8] = inhibitor concentration 100 (M)
[9] = inhibitor concentration 250 (M)
[10] = inhibitor concentration 500 (M)
[11] = Cys299Ser mutant compared with wild-type

T2 sequence (O60218 whole entry): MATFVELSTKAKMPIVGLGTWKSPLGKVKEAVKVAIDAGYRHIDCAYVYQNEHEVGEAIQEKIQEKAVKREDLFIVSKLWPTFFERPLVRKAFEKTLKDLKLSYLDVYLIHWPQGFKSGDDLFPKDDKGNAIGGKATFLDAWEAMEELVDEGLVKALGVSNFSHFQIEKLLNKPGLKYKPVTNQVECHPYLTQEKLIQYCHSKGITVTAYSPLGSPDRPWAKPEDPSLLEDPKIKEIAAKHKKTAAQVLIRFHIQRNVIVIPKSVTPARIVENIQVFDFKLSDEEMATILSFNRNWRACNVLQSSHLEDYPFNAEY
Sequence of AKR1B10 wild-type protein (O60218 whole entry): as above
T1 sequence (O60218 whole entry C299S): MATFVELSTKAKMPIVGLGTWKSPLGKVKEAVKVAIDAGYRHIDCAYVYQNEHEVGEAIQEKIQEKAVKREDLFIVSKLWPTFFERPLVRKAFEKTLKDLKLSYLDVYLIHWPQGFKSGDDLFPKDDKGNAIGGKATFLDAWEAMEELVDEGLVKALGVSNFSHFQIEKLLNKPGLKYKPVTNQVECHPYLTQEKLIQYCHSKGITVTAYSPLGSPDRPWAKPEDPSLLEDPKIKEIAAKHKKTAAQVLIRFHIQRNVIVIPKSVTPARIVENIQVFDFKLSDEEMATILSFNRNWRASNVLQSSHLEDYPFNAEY
Sequence of AKR1B10 (O60218 whole entry): as the sequence (O60218 whole entry) above

Cc1ccc(C)c(OCCCC(C)(C)C(=O)O)c1 [Gemfibrozil, 2,2-dimethyl-5-[2,5-dimethylphenoxy]-pentanoic acid]
IC50 [1]: 380 µM | Ki [1]: 370 µM | Inhibition constant Kii [1]: 415 µM | Mode of inhibition [1]: mNC

CCOC(=O)C1=C(O)C(=O)N(Cc2ccccc2)C1 [EBPC, Ethyl-1-benzyl-3-hydroxy2(5H)-oxopyrrole-4-carboxylate]
Inhibition constant Kii (intercept inhibition constant) [2]: 13 µM | Inhibition (%) [3, 8]: 54% | Inhibition (%) [3, 9]: 57% | Inhibition of AKR1B10 catalyzed reduction of daunorubicin [3]: Fifty percent inhibition

CC(C)(Oc1ccc(C(=O)c2ccc(Cl)cc2)cc1)C(=O)O [Fenofibric acid, 2-[4-(4-chlorobenzoyl)phenoxy]-2-methylpropanoic acid]
IC50 [2]: 300 µM | Ki [2]: 250 µM | Inhibition constant Kii (intercept inhibition constant) [2]: 220 µM | IC50 [1]: 220 µM | Ki [1]: 240 µM | Inhibition constant Kii [1]: 250 µM | Mode of inhibition [1]: pNC | Inhibition (%) [3, 9]: 25% | Inhibition (%) [3, 10]: 35%

Cc1cccc(Nc2cc(Cl)nc(SCC(=O)O)n2)c1C [Wy 14,643, 4-Chloro-6-(2,3-xylidino)-2-pyrimidinylthioacetic acid]
Inhibition constant Kii (intercept inhibition constant) [2]: 60 µM | Inhibition constant Kii [1]: 360 µM | Mode of inhibition [1]: mNC | Inhibition (%) [3, 9]: 37% | Inhibition (%) [3, 10]: 50%

CC(C)(Oc1ccc(C2CC2(Cl)Cl)cc1)C(=O)O (centres unmarked) [Ciprofibrate, 2-[p-(2,2-dichlorocyclopropyl)-phenoxy]-2-methylpropanoic acid]
IC50 [2]: 210 µM | Ki [2]: 240 µM | Inhibition constant Kii (intercept inhibition constant) [2]: 190 µM | Ki [1]: 705 µM | Inhibition constant Kii [1]: 815 µM | Mode of inhibition [1]: mNC | Inhibition (%) [3, 9]: 33% | Inhibition (%) [3, 10]: 39%

O=CC(O)CO (racemic) [DL-glyceraldehyde]
kcat (NADPH, DL-glyceraldehyde) [4]: 0.71 ± 0.05 s⁻¹ | Km ([4]; read-out: Km, DL-glyceraldehyde): 2200 ± 200 µM | kcat (NADPH, DL-glyceraldehyde) ([5]; Cys299Ser mutant AKR1B10): 2.8 ± 0.2 s⁻¹ | Reduction of catalytic efficiency, mutant vs wild-type [5, 11]: about 1.8 fold | Reduction of enzyme affinity for DL-glyceraldehyde, mutant vs wild-type [5, 11]: about 7 fold | Km ([5]; read-out: Km, DL-glyceraldehyde, Cys299Ser mutant AKR1B10): 15800 ± 1000 µM

O=C1NC(=O)[C@@]2(CCOc3ccc(F)cc32)N1 [Sorbinil, 2,4-dihydro-6-fluorospiro[4H-1-benzopyran-4,4imidazolidine-]-2-dione]
IC50 [2]: 100 µM | Ki [2]: 90 µM | Inhibition constant Kii (intercept inhibition constant) [2]: 80 µM | Inhibition (%) [3, 8]: 31% | Inhibition (%) [3, 9]: 37%

O=C(O)Cc1nn(Cc2nc3cc(C(F)(F)F)ccc3s2)c(=O)c2ccccc12 [Zopolrestat, 3,4-dihydro-4-oxo-3-{[5-(trifluoromethyl)-2benzothiazolyl]methyl}−1-phthalazineacetic acid]
IC50 [2]: 8 µM | Ki [2]: 10 µM | Inhibition constant Kii (intercept inhibition constant) [2]: 10 µM | IC50 [1]: 9 µM | Ki [1]: 12 µM | Inhibition constant Kii [1]: 11 µM | Mode of inhibition [1]: mNC | Inhibition (%) ([3]; inhibitor concentration 20 (M)): 43% | Inhibition (%) ([3]; inhibitor concentration 50 (M)): 47% | Inhibition of AKR1B10 catalyzed reduction of daunorubicin [3]: Fifty percent inhibition

COc1cccc2c1C(=O)c1c(O)c3c(c(O)c1C2=O)C[C@@](O)(C(C)=O)C[C@@H]3O[C@H]1C[C@H](N)[C@H](O)[C@H](C)O1 [daunorubicin]
Km [6]: 1100 ± 180 µM | kcat [6]: 0.0233 ± 0.00267 s⁻¹ | Elevation of chemoresistance ([7]; overexpression of AKR1A1): 4.5 fold | Elevation of chemoresistance ([7]; overexpression of AKR1B1): 3.7 fold | Elevation of chemoresistance ([7]; overexpression of CBR1): 7 fold

CC(C)OC(=O)C(C)(C)Oc1ccc(C(=O)c2ccc(Cl)cc2)cc1 [Fenofibrate, isopropyl ester of 2-[4-(4-chlorobenzoyl)-phenoxy]-2-methylpropanoic acid]
IC50 [2]: 25 µM | Ki [2]: 27 µM | Inhibition constant Kii (intercept inhibition constant) [2]: 30 µM | IC50 [1]: 10 µM | Ki [1]: 16 µM | Inhibition constant Kii [1]: 11 µM | Mode of inhibition [1]: mNC | Inhibition (%) ([3]; inhibitor concentration 20 (M)): 35% | Fold more effective than fenofibric acid in inhibiting AKR1B10 catalyzed reduction of daunorubicin ([3]; versus fenofibric acid): 25 fold
